Assay outcomes from PubChem.
CHOP UPR activ: apoptotic UPR (CHOP) activation | activation, % at 10 µM | AID 449763 | 330,000 tested, 0.34% active | CHO-CHOP luciferase reporter, luminescence; percent of tunicamycin response over DMSO baseline;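 active = at 10 µM dose, activation of 40% or more, normalized to positive control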;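 also: 100% = tunicamycin at 10 µg/mL and 0% = DMSO alone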
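System: CHO CHOP reporter cells. Amount: 500 cells per well. Buffer or medium: F12 medium, 10% FBS. Compound dosing: one dose, 10 µM in 0.5% DMSO. Incubation: 6 h compound exposure at 37 °C after overnight seeding. Technique: Steady-Glo luciferase luminescence. Benchmarks: tunicamycin and DMSO controls.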
Beta apoptosis: beta cell apoptosis inhibition. 300,000 tested, 0.8% active. protection from apoptosis, % (test concentration not listed). INS-1E cytokine-induced death, ATP luminescence, 48 h; percent of positive-control rescue, neutral wells zero;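 active = Every replicate reaches about 75%, or at least half do and their mean reaches it too, limit read from the data; inconclusive = At least half of replicates reach the limit but their mean does not; inactive = Under half of replicates reach the limit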;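 also: 0% = cytokine-treated negative control wells and 100% = positive control rescue; higher means more ATP so stronger rescue from cytokine killing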
XBP1 UPR activ: activators of adaptive arm of unfolded protein response (XBP1) | AID 463104 | 330,000 tested, 0.33% active | CHO-XBP1 luciferase reporter, IRE1-XBP1 UPR activation, luminescence; percent of tunicamycin response, DMSO as zero | activation, % at 20 µM;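 active = versus positive control, 20 µM dose yields 30% or more activation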;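 also: 100% = tunicamycin at 10 µg/mL and 0% = DMSO only wells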
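Material: CHO cell line with stable XBP1 luciferase reporter; buffer or medium: F12 medium containing 10% fetal bovine serum; compound: single point, 20 µM final compound, 1% DMSO; incubation: 6 h treatment, 37 °C; measured by: glow luminescence from Steady-Glo reagent; evaluation: activation, % of tunicamycin; control set: tunicamycin high, DMSO low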
CSC inhib: blocks cancer stem cells; AID 2717; 300,000 tested, 1.1% active; inhibition, % at 7.5 µM; cancer stem cell-like cells viability, luminescence; in the data active = inhibition above about 75%; inconclusive = no clear call, values can overlap the other calls; tested in HMLE shEcad cells
Mdm2-MdmX inh: inhibitors of human Mdm2/MdmX interaction; O15151+Q00987; SaOS-2 split-luciferase Mdm2/MdmX complementation, luminescence; inhibition, % at 8 µM; 330,000 tested, 3% active; AID 485346;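 active = inhibition of at least 50% at 8 µM in the primary screen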
SKKanGAS inh: blocks kanamycin growth of S. pyogenes SKKanGAS strain | BacTiter-Glo, 6 h | inhibition, % at 7.5 µM | 300,000 tested, 1.3% active | AID 1662;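 active = mean replicate score, as percent of positive control median, at least 50; inconclusive = mean below 50 but one replicate at or above 50; inactive = mean and every replicate below 50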;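 also: strain carries kanamycin resistance gene driven by streptokinase promoter and grows in 40 µg/ml kanamycin; loss of luminescence reflects streptokinase promoter inhibition or plain growth inhibition; 0% = median of DMSO wells and 100% = positive control at its reference dose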
UPR XBP1 confirm: adaptive UPR (XBP1) activation, confirmed; activation, % at 20 µM; 1,000 tested, 63% active; AID 485299; shares compounds with XBP1 UPR activ; CHO-XBP1 IRE1-XBP1 luciferase reporter, luminescence;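 active = reporter signal at least 30% of the positive control's activation in two or more of four replicate wells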;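 also: plate controls were DMSO negative control for no effect and tunicamycin 10 µg/mL positive control for full effect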
An asterisk follows results filed as active. Hits are enriched below; roughly 4.8% of the tested compounds scored in any of these assays.

Cc1ccc(Cn2cnc3sc4c(c3c2=O)CCC4)c(C)c1 was read as CHOP UPR activ 2, Beta apoptosis -4, XBP1 UPR activ 31*, CSC inhib 20, Mdm2-MdmX inh 4, SKKanGAS inh 19 and UPR XBP1 confirm 6.
N#CCn1c(Cc2ccccc2)nc2ccccc2c1=O was read as CHOP UPR activ 1, XBP1 UPR activ 32*, Mdm2-MdmX inh 6, SKKanGAS inh 0 and UPR XBP1 confirm 0.
`COc1cc(OC)cc(N2CCN(S(=O)(=O)c3ccc(-n4cnnn4)cc3)CC2)c1` gave CHOP UPR activ -1, Beta apoptosis 1, XBP1 UPR activ -1, CSC inhib 1, Mdm2-MdmX inh 20 and SKKanGAS inh -4.
For Cc1ccc(S(=O)(=O)N2CCN(C(=O)COC(=O)c3ccc(Cl)nc3)CC2)c(C)c1 the results were CHOP UPR activ -2, Beta apoptosis 1, XBP1 UPR activ 1 and Mdm2-MdmX inh 18.
`COc1ccccc1CCNC(=O)C(=O)NCC1OCCCN1S(=O)(=O)c1ccc(F)cc1C` (stereo not drawn) gave CHOP UPR activ -2, Beta apoptosis 11, XBP1 UPR activ -5, CSC inhib -6, Mdm2-MdmX inh 15 and SKKanGAS inh 14.
CCSc1ncnc2sc3c(c12)CCC3 was read as CHOP UPR activ -2, Beta apoptosis -16, XBP1 UPR activ -2, Mdm2-MdmX inh 8 and SKKanGAS inh 2.
For O=C(COC(=O)/C=C/c1ccc(C(F)(F)F)cc1)NCc1ccco1 the results were CHOP UPR activ -1, Beta apoptosis -6, XBP1 UPR activ -2, Mdm2-MdmX inh 12 and SKKanGAS inh -5.
Screening Cn1c(=O)[nH]c(=O)c2c1nc(N1CCc3ccccc3C1)n2CCSc1nc2ccccc2s1 returned CHOP UPR activ 32, Beta apoptosis -8, XBP1 UPR activ 34*, CSC inhib -9, Mdm2-MdmX inh 26, SKKanGAS inh 3 and UPR XBP1 confirm 4.
Screening Cc1ccc(C(C[N+](=O)[O-])c2c(-c3ccccc3O)[nH][nH]c2=O)cc1 (stereo not drawn) returned CHOP UPR activ 16, Beta apoptosis 4, XBP1 UPR activ 31*, CSC inhib 66, Mdm2-MdmX inh 32, SKKanGAS inh -15 and UPR XBP1 confirm -2.
`O=C1NC(=Nc2ccc(O)cc2)S/C1=C\C=C\c1ccco1` gave CHOP UPR activ 4, Beta apoptosis 0, XBP1 UPR activ 31*, CSC inhib 24, Mdm2-MdmX inh 27, SKKanGAS inh 11 and UPR XBP1 confirm 4.
Cc1ccccc1C(C)NC(=O)COC(=O)Cn1cc(C(F)(F)F)ccc1=O (stereo not drawn) was read as CHOP UPR activ 1, XBP1 UPR activ 2 and Mdm2-MdmX inh 4.
For Cc1cccc(Cn2cnc3c(sc4nc(C)cc(C)c43)c2=O)c1 the results were CHOP UPR activ -1, Beta apoptosis -8, XBP1 UPR activ 1, CSC inhib 21, Mdm2-MdmX inh 8 and SKKanGAS inh 5.
CC(C)=CCc1c2c(c3occ(-c4ccc(O)cc4)c(=O)c3c1O)C=CC(C)(C)O2 was read as CHOP UPR activ 5, Beta apoptosis 14, XBP1 UPR activ 56*, CSC inhib -15, Mdm2-MdmX inh -10, SKKanGAS inh 111* and UPR XBP1 confirm 50*.
CCOc1cc(/C=N/N=C(/N)c2nonc2N)cc(Br)c1OCc1ccc(Cl)cc1 was read as CHOP UPR activ 2, Beta apoptosis 34, XBP1 UPR activ 70*, CSC inhib 15, Mdm2-MdmX inh 30, SKKanGAS inh 7 and UPR XBP1 confirm 142*.
Screening CCc1ccccc1NC(=O)C(CC)Sc1nc2cc3c(cc2c(=O)n1Cc1ccco1)OCO3 (stereo not drawn) returned CHOP UPR activ 5, XBP1 UPR activ 95*, CSC inhib 67, Mdm2-MdmX inh 22, SKKanGAS inh 3 and UPR XBP1 confirm 193*.
CCOC(=O)c1cc2c(ccn2-c2ccc(F)cc2)n1CC(=O)N1CCN(C(=O)c2ccco2)CC1 was read as CHOP UPR activ 0, Beta apoptosis -23, XBP1 UPR activ 45*, CSC inhib 5, Mdm2-MdmX inh 28, SKKanGAS inh 27 and UPR XBP1 confirm 11.
`N#C/C(=C\c1ccc(N2CCCC2)c([N+](=O)[O-])c1)c1nc2ccccc2[nH]1` gave CHOP UPR activ 6, Beta apoptosis 7, XBP1 UPR activ 111*, Mdm2-MdmX inh 37, SKKanGAS inh 28 and UPR XBP1 confirm 71*.
Screening Cc1ccc2[nH]c(=O)c(CN(CC3CCCO3)S(=O)(=O)c3c(C)ccc4nsnc34)cc2c1 (stereo not drawn) returned CHOP UPR activ 0, XBP1 UPR activ 4, CSC inhib 10, Mdm2-MdmX inh 23 and SKKanGAS inh 1.
For Cc1ccccc1Oc1ccc(NC(=O)C2CC=CCC2C(=O)O)cc1 (stereo not drawn) the results were CHOP UPR activ -1, Beta apoptosis -2, XBP1 UPR activ 0, CSC inhib -8, Mdm2-MdmX inh -13 and SKKanGAS inh -10.
Screening CCCCn1c(=NC(C)=O)c(C#N)cc2c(=O)n3cccc(C)c3nc21 returned CHOP UPR activ 4, Beta apoptosis 6, XBP1 UPR activ -2, CSC inhib -6, Mdm2-MdmX inh 14 and SKKanGAS inh 1.
COC(=O)c1ccccc1NC(=O)c1ccc(-c2cccc(Cl)c2)o1 was read as CHOP UPR activ 14, Beta apoptosis 6, XBP1 UPR activ 52*, CSC inhib 15, Mdm2-MdmX inh 48, SKKanGAS inh -5 and UPR XBP1 confirm 15.
COc1ccc(CC2S/C(=N/N=C/c3ccccc3O)NC2=O)cc1 (stereo not drawn) was read as CHOP UPR activ 3, Beta apoptosis 57, XBP1 UPR activ 1, CSC inhib inconclusive, Mdm2-MdmX inh 44 and SKKanGAS inh 9.
C[C@H](NS(=O)(=O)c1ccccc1F)C(=O)OCC(=O)Nc1ccc2c(c1)OCCO2 was read as CHOP UPR activ -2, Beta apoptosis 0, XBP1 UPR activ 1, CSC inhib 1 and Mdm2-MdmX inh 21.
`COc1cc2c(cc1OC)CN(CCC(C)c1ccc(Cl)cc1)CC2` (stereo not drawn) gave CHOP UPR activ 0, Beta apoptosis -3, XBP1 UPR activ -2, CSC inhib 7, Mdm2-MdmX inh 26 and SKKanGAS inh 0.
